In article PMC7424198 (iScience, 2020):

Assay: Thermal unfolding monitored by CD spectroscopy
Format: physicochemical
Details: 20 μM protein, 10 mM phosphate buffer pH 7.4, 2 °C intervals, 20 to 90 °C
How it was run: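 TM read as the transition point from the first derivative of the CD thermal unfolding curve. Reversibility was checked by comparing spectra recorded before and after heating. The 202 nm signal was followed during denaturation to look for an isodichroic point, which would indicate a two-state helix–unfolded transition. Spectra were recorded on 20 μM protein in 10 mM phosphate buffer.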

Substance: aureocin A53
- transition midpoint (TM) of thermal unfolding: ~54 °C
